This is a sample that favours compounds with a hit; in the whole collection about 5.3% have one here.
Beta cell apopt – blocks beta cell apoptosis | INS-1E cytokine-induced death, ATP luminescence, 48 h; percent of positive-control rescue, neutral wells zero | protection from apoptosis, % (no concentration beside the values) | hit rate 0.8% among 300,000;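 active = Every replicate reaches about 75%, or at least half do and their mean reaches it too, limit read from the data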;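 also: 0% = cytokine-treated negative control wells and 100% = positive control rescue; higher means more ATP so stronger rescue from cytokine killing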
NLRP3 yeast inh – inhibitors of NALP3 inflammasome in yeast | inhibition, % at 10 µM | AID 2825 | hit rate 0.39% among 330,000 | Yeast reconstituted NLRP3/ASC/caspase-1, beta-gal luminescence, 24 h;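 active = inhibition of 50% or more; inactive = inhibition below 50%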;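 also: plate controls were induced DMSO wells for no effect and uninduced yeast grown without galactose for full effect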
Mdm2-MdmX inh – human Mdm2/MdmX binding inhibition; O15151+Q00987; SaOS-2 split-luciferase Mdm2/MdmX complementation, luminescence; inhibition, % at 8 µM; hit rate 3% among 330,000; AID 485346;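 active = inhibition of at least 50% at 8 µM in the primary screen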
Target sequence (O15151 whole entry, looked up): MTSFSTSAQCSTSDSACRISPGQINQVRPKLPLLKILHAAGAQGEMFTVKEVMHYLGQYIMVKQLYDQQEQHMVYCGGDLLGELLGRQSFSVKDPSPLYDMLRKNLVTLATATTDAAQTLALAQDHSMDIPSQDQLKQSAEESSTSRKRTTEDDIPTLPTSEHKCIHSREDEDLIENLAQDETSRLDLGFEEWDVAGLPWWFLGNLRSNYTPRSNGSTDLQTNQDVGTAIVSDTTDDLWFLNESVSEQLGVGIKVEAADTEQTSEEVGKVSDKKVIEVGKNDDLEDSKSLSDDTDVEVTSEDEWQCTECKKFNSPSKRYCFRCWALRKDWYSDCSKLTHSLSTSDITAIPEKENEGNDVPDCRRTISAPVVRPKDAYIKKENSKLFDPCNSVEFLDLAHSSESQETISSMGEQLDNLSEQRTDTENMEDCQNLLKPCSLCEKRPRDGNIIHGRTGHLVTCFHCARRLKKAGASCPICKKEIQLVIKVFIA
Target sequence (Q00987 whole entry, looked up): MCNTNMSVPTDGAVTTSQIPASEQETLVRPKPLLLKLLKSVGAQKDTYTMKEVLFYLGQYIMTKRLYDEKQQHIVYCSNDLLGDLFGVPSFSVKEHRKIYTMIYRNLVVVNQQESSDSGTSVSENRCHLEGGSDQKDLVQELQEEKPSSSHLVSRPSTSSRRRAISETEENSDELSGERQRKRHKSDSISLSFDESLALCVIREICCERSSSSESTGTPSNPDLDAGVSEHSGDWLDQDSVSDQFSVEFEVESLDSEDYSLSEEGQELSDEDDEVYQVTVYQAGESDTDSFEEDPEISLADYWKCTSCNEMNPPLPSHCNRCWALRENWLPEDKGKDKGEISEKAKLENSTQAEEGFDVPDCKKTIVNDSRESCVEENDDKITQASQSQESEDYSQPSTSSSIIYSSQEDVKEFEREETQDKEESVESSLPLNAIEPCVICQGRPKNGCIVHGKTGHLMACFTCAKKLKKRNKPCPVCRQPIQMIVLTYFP
CSC inhib – cancer stem cell inhibition | inhibition, % at 7.5 µM | hit rate 1.1% among 300,000 | cancer stem cell-like cells viability, luminescence; in the data active = inhibition above about 75%; tested in HMLE shEcad cells
T cruzi repl – blocks replication of Trypanosoma cruzi | T. cruzi beta-gal in NIH3T3, luminescence, 90 h | inhibition, % (no concentration beside the values) | hit rate 1.4% among 300,000 | AID 1885;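 active = mean inhibition across valid replicates above about 55%, limit read from the data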;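 also: signal also drops with host cell toxicity which is not excluded here; 0% = plate median of DMSO wells and 100% = zero luminescence signal; higher percent means less beta-gal luminescence so fewer parasites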
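System: NIH/3T3 fibroblasts plus reporter T. cruzi. Medium: DMEM plus 2% FBS. Probe or stimulus: 5000 reporter trypomastigotes per well. Compound: single 50 nL compound addition per well in DMSO. Incubation: co-culture of at least 90 h after 3 h attachment. Detection: GalScreen β-gal luminescence, detergent lysis, 60 min. Evaluation: parasite load inhibition, %.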
Calb FLC – affects C. albicans growth with fluconazole. C. albicans CaCi-2 (fluconazole-resistant clinical isolate) + fluconazole, Alamar Blue growth, 48 h. hit rate 0.57% among 300,000. growth inhibition, % (no concentration beside the values);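 active = growth inhibition above about 58% in most replicates, limit read from the data, passing the limit was not always enough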;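 also: all wells also contain fluconazole at 8 µg/ml as a sub-toxic cotreatment; 0% = median of DMSO wells and 100% = median of geldanamycin control wells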
Mdm2-MdmX conf – confirmation of human Mdm2/MdmX interaction inhibitors; AID 489028; Mdm2-MdmX binding, luminescent assay; inhibition, % at 8 µM; hit rate 55% among 10,000; shares compounds with Mdm2-MdmX inh; in the data active = inhibition above about 40%
FLuc counter – full-length luciferase inhibition in Mdm2/MdmX counter-screen; inhibition, % at 8 µM; shares compounds with Mdm2-MdmX inh; hit rate 77% among 6,200; AID 504607; SaOS-2 full-length luciferase counterscreen, luminescence;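 active = mean inhibition at 8 µM reaching about 37%, which flags the compound as non-specific, limit read from the data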;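 also: p53-null SaOS-2 cells with luciferase driven by a doxycycline-inducible promoter; compound on cells about two nights before reading with doxycycline added after day one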
The depositor's hits bear a star; nt = not tested or not shown.

SMILES | Beta cell apopt | NLRP3 yeast inh | Mdm2-MdmX inh | CSC inhib | T cruzi repl | Calb FLC | Mdm2-MdmX conf | FLuc counter
c1cc2c(cc1C1CCCCC1)c1c3n2CCCNC3CCC1 (centres undefined) | 18.0 | -2.5 | 97.5* | 6.9 | 21.9 | -1.9 | 47.9* | 1.8
Cc1cccc(Cn2cc3c(=O)n(Cc4cccc(F)c4)nc-3c3ccccc32)c1 | -5.9 | 11.8 | 20.4 | -17.5 | 15.3 | -2.1 | nt | nt
COc1ccccc1N1CCN(CCCOc2ccc(F)cc2)CC1 | 0.1 | 17.2 | -4.3 | 0.3 | -7.5 | -16.7 | nt | nt
CSCCC1NC(=O)N(CC(=O)Nc2cccc3ccccc23)C1=O (centres undefined) | -4.1 | 21.3 | -0.3 | -7.7 | -11.8 | 1.5 | nt | nt
C=C1C(O)[C@@H]2O[C@]3(CC[C@H](/C=C/C(C)[C@@H]4CC(C)=CC5(O[C@H](C[C@@](C)(O)CO)CCC5O)O4)O3)CC[C@H]2O[C@@H]1C(O)CC(C)[C@H]1OC2(CCCCO2)CCC1C (some centres undefined) | 76.4* | 9.6 | 87.7* | nt | nt | nt | 89.8* | 33.4
Cc1ccc(CSCC(=O)Nc2ccccc2C(=O)O)cc1 | 4.4 | 14.5 | 51.5* | 34.0 | -15.9 | -5.3 | -13.8 | nt
O=c1[nH]c(C2CCN(S(=O)(=O)c3ccc4c(c3)OCCO4)CC2)nc2c1nnn2Cc1c(F)cccc1Cl | -5.4 | 17.4 | 56.3* | 20.9 | -6.1 | 10.5 | 46.6* | 59.1*
CN1CCN(S(=O)(=O)c2ccc3c(c2)CC(=O)N3C)CC1 | -3.2 | -0.8 | 34.9 | -3.8 | -3.1 | 4.8 | nt | nt
Cc1ccc(C(=O)n2c3ccccc3c3ccccc32)cc1 | 16.6 | 10.1 | 51.0* | 68.0 | -8.9 | 2.7 | 55.0* | 53.4*
COC(=O)c1c(C)[nH]c(C(=O)CSc2ncnc3sc(-c4ccccc4)cc23)c1C | -4.3 | -15.3 | 66.8* | 0.3 | -12.8 | -1.6 | 13.4 | nt
O=C(Cn1cnc2c(nnn2Cc2ccc(F)cc2)c1=O)Nc1cccc(F)c1 | -4.0 | 10.6 | 2.2 | -3.2 | -28.8 | -5.3 | nt | nt
CC(C)c1onc(C(=O)N2CCN(C(c3ccccc3)c3ccccc3)CC2)c1[N+](=O)[O-] | -2.3 | 1.3 | 74.0* | 49.4 | 57.5* | 11.3 | 94.5* | 63.9*
O=C(Cn1ncc(Cl)c(Cl)c1=O)N1CCN(S(=O)(=O)c2ccc3ccccc3c2)CC1 | 14.4 | -7.1 | 100.2* | 102.2* | 51.0 | nt | 100.2* | 53.0*
Cc1cc(NC(=O)CSc2nc3c(sc4ccccc43)c(=O)n2CCc2ccccc2)n[nH]1 | 11.2 | 6.7 | 62.1* | -1.9 | -19.8 | -5.8 | -5.7 | nt
Cn1cccc1Cc1nnc(SCC(=O)Nc2cccc(Cl)c2)n1-c1ccc(F)cc1 | -3.6 | 3.6 | 14.5 | 6.0 | -10.3 | 2.9 | nt | nt
Cc1cc(C(=O)CSc2nnc(N)s2)c(C)n1CCc1ccc(Cl)cc1 | -1.3 | 30.1 | 2.9 | 10.1 | 27.6 | -11.1 | nt | nt
Cc1cccc(NC(=O)C2C3C=CC4(O3)C2C(=O)N(CCCN2CCCC2)C4C(=O)NC2CCCC(C)C2C)c1 (centres undefined) | 5.1 | 13.6 | 8.5 | -3.6 | 3.5 | 6.6 | nt | nt
CCN(CC)C(=O)/C(=C/c1cn(S(=O)(=O)N(C)C)c2ccccc12)NC(=O)c1ccc(OC)cc1 | 3.6 | 12.0 | 61.3* | 7.8 | 8.6 | 1.4 | 23.6 | nt
CCOC(=O)N/N=C/c1ccc(N(CC)CC)cc1O | nt | 41.0 | 18.9 | nt | -8.5 | -0.4 | nt | nt
COc1ccccc1C1=NOC(COc2ccc3c(C)cc(=O)oc3c2)C1 (centres undefined) | 19.8 | 18.4 | 58.3* | 79.1* | -7.7 | -3.6 | 57.6* | 88.2*
COc1ccc(C2=Nn3c(nnc3-c3ccncc3)SC2)cc1 | -2.0 | 15.5 | 51.8* | 1.8 | 18.6 | -13.0 | 54.9* | 22.4
Nc1ccccc1-c1nc2ccccc2[nH]c1=O | 0.3 | 31.7 | -30.4 | 4.9 | -7.8 | -9.2 | nt | nt
Cc1c(/C=N/Nc2nc3ccccc3[nH]2)c2ccccc2n1C | 117.0* | 27.1 | 92.7* | 35.5 | 56.4* | 6.2 | 48.0* | 71.1*
Cc1ccc(CN(C)C(=O)c2cc(COc3ccc(F)cc3Cl)on2)o1 | -6.2 | 21.6 | -10.3 | 7.9 | 6.9 | -36.9 | nt | nt
O=C(Nc1ccccc1)C1=C[C@@H](C2CCCCC2)C[C@@H](OCc2ccc(CO)cc2)O1 | 0.8 | 25.1 | 96.5* | 46.2 | 24.2 | -14.1 | 75.6* | 24.1
SMILES | Beta cell apopt | NLRP3 yeast inh | Mdm2-MdmX inh | CSC inhib | T cruzi repl | Calb FLC | Mdm2-MdmX conf | FLuc counter
COC(=O)Cc1c[nH]c2cccc(OCC(O)CN(Cc3ccccc3)C(C)C)c12 (centres undefined) | -1.3 | 17.9 | 32.6 | 0.2 | 10.2 | 0.8 | nt | nt
CCc1ccc2c(Cl)c(C(=O)N/N=C/c3c[nH]c4ccccc34)sc2c1 | nt | 11.5 | 46.5 | 62.1 | 11.9 | -2.8 | nt | nt
Nc1nonc1-n1nnc(C(=O)N/N=C/c2ccc(OCc3ccccc3)cc2)c1COc1ccc(F)cc1 | 9.6 | -5.5 | 61.2* | 25.8 | 21.4 | 8.0 | 40.3* | 105.4*
N/C(CCS(=O)(=O)c1ccc(Cl)cc1)=N\OC(=O)c1ccccc1Cl | nt | 20.3 | 91.6* | -7.1 | -23.6 | 4.1 | 86.7* | 49.6*
COc1cc2c(c(OC)c1OC)-c1ccc(OC)c(=O)cc1C(NC(C)=O)CC2 (centres undefined) | nt | -4.2 | 59.9* | 50.2 | 28.4 | 8.2 | 57.5* | 118.1*
Nc1nc(C2CC2)c(Sc2sc(N)nc2C2CC2)s1 | -21.8 | 14.8 | 50.5* | 31.2 | 7.9 | 0.7 | 38.4 | 119.5*
COc1ccc(-c2cc(C)no2)cc1S(=O)(=O)N1CCCCC1 | -3.5 | 16.2 | 6.7 | -13.7 | -0.9 | 24.8 | nt | nt
CCn1c(C)nc2cc(C(=O)NNS(=O)(=O)c3ccccc3F)ccc21 | -5.5 | 8.2 | 6.2 | 0.0 | -18.5 | -15.2 | nt | nt
CN(C)CCN(C(=O)CN1C(=O)c2ccccc2C1=O)c1nc2cc3c(cc2s1)OCO3 | 0.2 | -3.5 | 5.0 | -15.2 | 22.1 | 1.4 | nt | nt
COc1ccccc1-c1sc2ccccc2c1-c1ccc(O)cc1 | 6.5 | 15.4 | 24.5 | nt | nt | nt | nt | nt
Cc1ccc(-c2n[nH]c(=S)n2/N=C/c2c(C)nn(-c3ccccc3)c2C)cc1 | 13.7 | 18.3 | -20.3 | -8.5 | 7.5 | 44.5 | nt | nt
Cc1ccc(NC2CCCN(C(=O)Cc3nonc3C)C2)cc1C (centres undefined) | -3.2 | 10.4 | -6.7 | -21.0 | 10.5 | -0.3 | nt | nt
COC(=O)C(C)Sc1ccc2nnc(-c3ccc(F)cc3)n2n1 (centres undefined) | nt | 14.0 | 18.9 | nt | -10.0 | -0.1 | nt | nt
O=[N+]([O-])c1ccc(C(=S)N2CCN(Cc3ccccc3)CC2)cc1 | -5.3 | -1.8 | -5.3 | -12.8 | 8.0 | -4.6 | nt | nt
COC(=O)c1sc(C(C)(C)C)cc1CS(=O)(=O)c1ccccn1 | 1.3 | 8.6 | -8.1 | -6.7 | 0.6 | 11.6 | nt | nt
COc1ccc(Nc2cc(Nc3cc(OC)c(OC)c(OC)c3)ncn2)cc1 | 10.1 | -1.8 | 65.4* | 35.4 | -1.6 | 7.8 | 23.6 | nt
O=C(N/N=C/c1ccccc1O)C1CC(=O)N(c2ccc(F)cc2)C1 (centres undefined) | 26.0 | 28.0 | 51.8* | 49.5 | 15.6 | -10.6 | 38.1 | 43.7*
CCOC(=O)c1sc(NC(=O)CCC(=O)O)nc1C | 1.4 | 13.3 | -6.6 | -30.1 | -2.1 | 7.0 | nt | nt
O=S(=O)(Nc1cccc2cccnc12)c1ccc(S(=O)(=O)N2CCCC2)cc1 | 52.6 | 33.4 | 82.8* | 45.4 | 68.9* | 96.4* | 53.2* | 36.9*

From PubChem
